Assay results: ChEMBL document CHEMBL1124503, “The role of position 4 in angiotensin II antagonism: a structure-activity study” (J Med Chem, 1989)
*1 amine or outer side, *2 acyl side, *3 side chain or, on linkers, in order; H or OH if unused. Where a SMILES comes first, the peptide text is derived from it. [ ]: non-standard residue; d: D form. Phe(4-SO2NH2) = N[C@@H](Cc1ccc(S(N)(=O)=O)cc1)C(=O)O; Phe(4-NO2) = N[C@@H](Cc1ccc([N+](=O)[O-])cc1)C(=O)O; Phe(4-SO3H) = N[C@@H](Cc1ccc(S(=O)(=O)O)cc1)C(=O)O; X2 = CC(=O)NCSc1ccc(C[C@H](N[*:1])C(=O)[*:2])cc1; Phe(4-B(OH)2) = N[C@@H](Cc1ccc(B(O)O)cc1)C(=O)O; Phe(4-Cl) = N[C@@H](Cc1ccc(Cl)cc1)C(=O)O; X1 = O=C([C@H](Cc1ccc(S)cc1)N[*:1])[*:2]; Phe(4-NH2) = Nc1ccc(C[C@H](N)C(=O)O)cc1; Phe(4-F) = N[C@@H](Cc1ccc(F)cc1)C(=O)O; Sar = CNCC(=O)O

Legend:
Oryctolagus cuniculus = organism: Oryctolagus cuniculus; assay: Antagonist activity pA2, was measured in the in vitro rabbit aorta strip assay; format: functional; settings: read-out: pA2 (converted)
Summary of the method: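 Isolated rabbit aorta strip (method of Rioux et al.); pA2 against the ANG II dose-response curve, determined at low antagonist doses within the competitive-inhibition range.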

[1] = system: Angiotensin II receptor (Oryctolagus cuniculus); assay: Angiotensin II-like agonist activity, measured in the in vitro rabbit aorta strip assay
[2] = molecular target: Angiotensin II receptor (Rattus norvegicus) (UniProt P29089+P25095+P35351); assay: In vivo blood pressure increase produced by a 1 ug bolus i.v.; format: functional, organism-based
Summary of the method: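 Rat blood pressure assay (Regoli et al.); agonist activity read as the mmHg rise in blood pressure after a 1 μg intravenous bolus of compound.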

Rattus norvegicus = assay: Residual ANG II-like antagonist activity, ID50 was measured in vivo, in the rat blood pressure assay; format: functional

| Compound | Kb (Oryctolagus cuniculus) | Activity [1] | Blood pressure [2] | ID50 (Rattus norvegicus) |
| --- | --- | --- | --- | --- |
| CC[C@H](C)[C@H](NC(=O)[C@H](Cc1ccccc1)NC(=O)[C@@H](NC(=O)[C@H](CCCN=C(N)N)NC(=O)CNC)C(C)C)C(=O)N[C@@H](Cc1c[nH]cn1)C(=O)N1CCC[C@H]1C(=O)N[C@@H](Cc1ccccc1)C(=O)O (H-[Sar]RVFIHPF-OH) | 12.6 nM | 22% |  |  |
| CC[C@H](C)[C@H](NC(=O)[C@H](Cc1ccc(F)cc1)NC(=O)[C@@H](NC(=O)[C@H](CCCN=C(N)N)NC(=O)CNC)C(C)C)C(=O)N[C@@H](Cc1c[nH]cn1)C(=O)N1CCC[C@H]1C(=O)N[C@@H](Cc1ccccc1)C(=O)O | 31.6 nM | 0% | 22 mmHg | 150 ng min-1 rat-1 |
| CC[C@H](C)[C@H](NC(=O)[C@H](Cc1ccc(SCNC(C)=O)cc1)NC(=O)[C@@H](NC(=O)[C@H](CCCN=C(N)N)NC(=O)CNC)C(C)C)C(=O)N[C@@H](Cc1c[nH]cn1)C(=O)N1CCC[C@H]1C(=O)N[C@@H](Cc1ccccc1)C(=O)O (H-[Sar]RV[X2]IHPF-OH) | 8.13 nM | 9% |  |  |
| CC[C@H](C)[C@H](NC(=O)[C@H](Cc1ccc(OC)cc1)NC(=O)[C@@H](NC(=O)[C@H](CCCN=C(N)N)NC(=O)CNC)C(C)C)C(=O)N[C@@H](Cc1c[nH]cn1)C(=O)N1CCC[C@H]1C(=O)N[C@@H](Cc1ccccc1)C(=O)O | 79.4 nM | 0% | 20 mmHg | 250 ng min-1 rat-1 |
| CC[C@H](C)[C@H](NC(=O)[C@H](Cc1ccc(S(N)(=O)=O)cc1)NC(=O)[C@@H](NC(=O)[C@H](CCCN=C(N)N)NC(=O)CNC)C(C)C)C(=O)N[C@@H](Cc1c[nH]cn1)C(=O)N1CCC[C@H]1C(=O)N[C@@H](Cc1ccccc1)C(=O)O (H-[Sar]RV[Phe(4-SO2NH2)]IHPF-OH) |  | 0.9% |  |  |
| CC[C@H](C)[C@H](NC(=O)[C@H](Cc1ccc(Cl)cc1)NC(=O)[C@@H](NC(=O)[C@H](CCCN=C(N)N)NC(=O)CNC)C(C)C)C(=O)N[C@@H](Cc1c[nH]cn1)C(=O)N1CCC[C@H]1C(=O)N[C@@H](Cc1ccccc1)C(=O)O (H-[Sar]RV[Phe(4-Cl)]IHPF-OH) | 31.6 nM | 0% | 5.5 mmHg | 30 ng min-1 rat-1 |
| CC[C@H](C)[C@H](NC(=O)[C@H](Cc1ccc(O)cc1)NC(=O)[C@@H](NC(=O)[C@H](CCCN=C(N)N)NC(=O)CNC)C(C)C)C(=O)N[C@@H](Cc1c[nH]cn1)C(=O)N1CCC[C@H]1C(=O)N[C@@H](Cc1ccccc1)C(=O)O |  |  | 50 mmHg |  |
| CC[C@H](C)[C@H](NC(=O)[C@H](Cc1ccc(F)cc1)NC(=O)[C@@H](NC(=O)[C@H](CCCN=C(N)N)NC(=O)CNC)C(C)C)C(=O)N[C@@H](Cc1c[nH]cn1)C(=O)N1CCC[C@H]1C(=O)N[C@H](Cc1ccccc1)C(=O)O | 141 nM | 0% | 10 mmHg | 50 ng min-1 rat-1 |
| CC[C@H](C)[C@H](NC(=O)[C@@H]1CCCN1C(=O)[C@H](Cc1c[nH]cn1)NC(=O)[C@@H](NC(=O)[C@H](Cc1ccc([N+](=O)[O-])cc1)NC(=O)[C@@H](NC(=O)[C@H](CCCN=C(N)N)NC(=O)CNC)C(C)C)[C@@H](C)CC)C(=O)O (H-[Sar]RV[Phe(4-NO2)]IHPI-OH) | 79.4 nM | 0% | 5 mmHg |  |
| CC[C@H](C)[C@H](NC(=O)[C@@H]1CCCN1C(=O)[C@H](Cc1c[nH]cn1)NC(=O)[C@@H](NC(=O)[C@H](Cc1ccccc1)NC(=O)[C@@H](NC(=O)[C@H](CCCN=C(N)N)NC(=O)CNC)C(C)C)[C@@H](C)CC)C(=O)O (H-[Sar]RVFIHPI-OH) | 3.16 nM | 0% | 2.7 mmHg | 80 ng min-1 rat-1 |
| CC[C@H](C)[C@H](NC(=O)[C@@H]1CCCN1C(=O)[C@H](Cc1c[nH]cn1)NC(=O)[C@@H](NC(=O)[C@H](Cc1ccc(OC)cc1)NC(=O)[C@@H](NC(=O)[C@H](CCCN=C(N)N)NC(=O)CNC)C(C)C)[C@@H](C)CC)C(=O)O | 79.4 nM | 0% | 3 mmHg | 100 ng min-1 rat-1 |
| CCOc1ccc(C[C@H](NC(=O)[C@@H](NC(=O)[C@H](CCCN=C(N)N)NC(=O)CNC)C(C)C)C(=O)N[C@H](C(=O)N[C@@H](Cc2c[nH]cn2)C(=O)N2CCC[C@H]2C(=O)N[C@H](C(=O)O)[C@@H](C)CC)[C@@H](C)CC)cc1 | > 1000 nM | 0% | 5 mmHg | >1000 ng min-1 rat-1 |
| CC[C@H](C)[C@H](NC(=O)[C@@H]1CCCN1C(=O)[C@H](Cc1c[nH]cn1)NC(=O)[C@@H](NC(=O)[C@H](Cc1ccc(Cl)cc1)NC(=O)[C@@H](NC(=O)[C@H](CCCN=C(N)N)NC(=O)CNC)C(C)C)[C@@H](C)CC)C(=O)O (H-[Sar]RV[Phe(4-Cl)]IHPI-OH) | > 1000 nM | 0% | 2 mmHg | 500 ng min-1 rat-1 |
| H-DRVYIHPL-OH | 1.66 nM | < 0.1% |  |  |
| CC[C@H](C)[C@H](NC(=O)[C@H](Cc1ccc(O)cc1)NC(=O)[C@@H](NC(=O)[C@H](CCCN=C(N)N)NC(=O)CNC)C(C)C)C(=O)N[C@@H](Cc1c[nH]cn1)C(=O)N1CCC[C@H]1C(=O)N[C@H](Cc1ccccc1)C(=O)O | 1 nM |  | 10 mmHg | 12.5 ng min-1 rat-1 |
| CC[C@H](C)[C@H](NC(=O)[C@@H]1CCCN1C(=O)[C@H](Cc1c[nH]cn1)NC(=O)[C@@H](NC(=O)[C@H](Cc1ccc(F)cc1)NC(=O)[C@@H](NC(=O)[C@H](CCCN=C(N)N)NC(=O)CNC)C(C)C)[C@@H](C)CC)C(=O)O (H-[Sar]RV[Phe(4-F)]IHPI-OH) | 158 nM | 0% | 0 mmHg | 750 ng min-1 rat-1 |
| CC[C@H](C)[C@H](NC(=O)[C@H](Cc1ccc(S)cc1)NC(=O)[C@@H](NC(=O)[C@H](CCCN=C(N)N)NC(=O)CNC)C(C)C)C(=O)N[C@@H](Cc1c[nH]cn1)C(=O)N1CCC[C@H]1C(=O)N[C@@H](Cc1ccccc1)C(=O)O (H-[Sar]RV[X1]IHPF-OH) | > 1000 nM | 0.9% |  |  |
| CC[C@H](C)[C@H](NC(=O)C1CCCN1C(=O)[C@H](Cc1c[nH]cn1)NC(=O)[C@@H](NC(=O)[C@H](Cc1ccc(O)cc1)NC(=O)[C@@H](NC(=O)[C@H](CCCN=C(N)N)NC(=O)CNC)C(C)C)[C@@H](C)CC)C(=O)O (single isomer, unassigned) | 0.794 nM |  | 10 mmHg | 10 ng min-1 rat-1 |
| CC[C@H](C)[C@H](NC(=O)[C@H](Cc1ccccc1)NC(=O)[C@@H](NC(=O)[C@H](CCCN=C(N)N)NC(=O)CNC)C(C)C)C(=O)N[C@@H](Cc1c[nH]cn1)C(=O)N1CCC[C@H]1C(=O)N[C@@H](Cc1ccc(O)cc1)C(=O)O | 31.6 nM | 0% | 5.5 mmHg | 50 ng min-1 rat-1 |
| CC[C@H](C)[C@H](NC(=O)[C@H](Cc1ccc(S(=O)(=O)O)cc1)NC(=O)[C@@H](NC(=O)[C@H](CCCN=C(N)N)NC(=O)CNC)C(C)C)C(=O)N[C@@H](Cc1c[nH]cn1)C(=O)N1CCC[C@H]1C(=O)N[C@@H](Cc1ccccc1)C(=O)O (H-[Sar]RV[Phe(4-SO3H)]IHPF-OH) | > 1000 nM | 0% |  |  |
| CC[C@H](C)[C@H](NC(=O)[C@@H]1CCCN1C(=O)[C@H](Cc1c[nH]cn1)NC(=O)[C@@H](NC(=O)[C@H](Cc1ccc(B(O)O)cc1)NC(=O)[C@@H](NC(=O)[C@H](CCCN=C(N)N)NC(=O)CNC)C(C)C)[C@@H](C)CC)C(=O)O (H-[Sar]RV[Phe(4-B(OH)2)]IHPI-OH) | 2000 nM | 0% | 0 mmHg | 500 ng min-1 rat-1 |
| CC[C@H](C)[C@H](NC(=O)[C@H](Cc1ccccc1)NC(=O)[C@@H](NC(=O)[C@H](CCCN=C(N)N)NC(=O)CNC)C(C)C)C(=O)N[C@@H](Cc1c[nH]cn1)C(=O)N1CCC[C@H]1C(=O)N[C@H](Cc1ccc(O)cc1)C(=O)O | 100 nM | 0% | 5 mmHg | 30 ng min-1 rat-1 |
| CC[C@H](C)[C@H](NC(=O)[C@H](Cc1ccc(N)cc1)NC(=O)[C@@H](NC(=O)[C@H](CCCN=C(N)N)NC(=O)CNC)C(C)C)C(=O)N[C@@H](Cc1c[nH]cn1)C(=O)N1CCC[C@H]1C(=O)N[C@@H](Cc1ccccc1)C(=O)O (H-[Sar]RV[Phe(4-NH2)]IHPF-OH) |  | 15% |  |  |
| CC[C@H](C)[C@H](NC(=O)[C@H](Cc1ccc(O)cc1)NC(=O)[C@@H](NC(=O)[C@H](CCCN=C(N)N)NC(=O)CNC)C(C)C)C(=O)N[C@@H](Cc1c[nH]cn1)C(=O)N1CCC[C@H]1C(=O)N[C@H](Cc1ccc(O)cc1)C(=O)O | 5.62 nM | 0% | 15 mmHg | 20 ng min-1 rat-1 |
| CC[C@H](C)[C@H](NC(=O)[C@H](Cc1ccc(B(O)O)cc1)NC(=O)[C@@H](NC(=O)[C@H](CCCN=C(N)N)NC(=O)CNC)C(C)C)C(=O)N[C@@H](Cc1c[nH]cn1)C(=O)N1CCC[C@H]1C(=O)N[C@@H](Cc1ccccc1)C(=O)O (H-[Sar]RV[Phe(4-B(OH)2)]IHPF-OH) |  | 10% |  |  |
